Source: ChEMBL document CHEMBL3046042, “3-(4-Methylfuran-3-yl)propan-1-ol: a white-spotted Stinkbug ( Eysarcoris ventralis ) repellent produced by an endophyte isolated from green foxtail” (2010)

What was measured:
Assay type in all cases: functional
Eysarcoris [1] = assay: Repellent activity against Eysarcoris ventralis assessed as reduction in number of bugs at 1 umol measured after 30 min
Summary of the method: (§1)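 Two-choice bottle assay. Sample dissolved in acetone, 50 μL applied to filter paper strip (5 × 40 mm); control strip got acetone only. Strips dried, each placed in a glass bottle joined to the apparatus. Twenty E. ventralis adults released, held at 10 °C under light; bugs per bottle counted after 30 min. Repellency calculated by formula; four repeats, average ± standard error.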

Eysarcoris [2] = assay: Repellent activity against Eysarcoris ventralis assessed as reduction in number of bugs at 0.1 umol measured after 30 min; summary of the method: as §1
Eysarcoris [3] = assay: Repellent activity against Eysarcoris ventralis assessed as reduction in number of bugs at 0.01 umol measured after 30 min; summary of the method: as §1
Eysarcoris [4] = assay: Repellent activity against Eysarcoris ventralis assessed as reduction in number of bugs at 0.003 umol measured after 30 min; summary of the method: as §1

Structure (SMILES)	Repellency (Eysarcoris [1])	Repellency (Eysarcoris [2])	Repellency (Eysarcoris [3])	Repellency (Eysarcoris [4])
Cc1cocc1CCCOC(=O)c1ccccc1	40.7%	5.3%		
CCCC(=O)OCCCc1cocc1C	96.4%	51.8%	-19.4%	19.5%
CC(=O)OCCCc1cocc1C		90.2%	7.3%	10.7%
CCC(=O)OCCCc1cocc1C	89.3%	58%	20.5%	
Cc1cocc1CCCO	89.3%	5.7%		
c1ccc2ccccc2c1 [NAPHTHALENE]	80.4%	44.6%	40.7%	
